# According to ChEMBL document CHEMBL1141140, “Antifungal agents. 11. N-substituted derivatives of 1-[(aryl)(4-aryl-1H-pyrrol-3-yl)methyl]-1H-imidazole: synthesis, anti-Candida activity, and QSAR studies” (2005):
# Legend:
# Type in all cases: functional
# Candida albicans [1] = assay: Ratio of the in vitro minimal inhibitory to that of bifonazole against Candida albicans (MIC(compound)/MIC(bifonazole))
# Summary of the method: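 Broth microdilution per NCCLS M27-A2 against 12 Candida albicans strains (AIDS oropharyngeal, HIV vulvovaginitis isolates, ATCC 24433 and 20891, lab strains 3153 and CA2). Inoculum ~10^4 cells/mL in RPMI 1640, pH 7.0; DMSO stocks 6.4 mg/mL, twofold dilutions 0.016–64 μg/mL; read at 24 h, 28 °C, no visible growth. Mean MIC over strains converted to μmol/mL, divided by bifonazole MIC.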
# Candida albicans [2] = assay: In vitro minimal inhibitory concentration against Candida albicans with percentage of resistant strains %R = 50 (MIC > 64 ug/mL) at a range of 2-4 ug/mL
# Candida albicans [3] = assay: In vitro concentration causing 90% inhibition of Candida albicans with percentage of resistant strains %R = 50 (MIC > 64 ug/mL) at a range of 2-4 ug/mL
# Candida albicans [4] = assay: In vitro concentration causing 50% inhibition of Candida albicans with percentage of resistant strains %R = 50 (MIC > 64 ug/mL) at a range of 2-4 ug/mL
# Candida albicans [5] = assay: In vitro concentration causing 90% inhibition of Candida albicans with percentage of resistant strains %R = 41.66 (MIC > 64 ug/mL) at a range of 0.5-2 ug/mL
# Candida albicans [6] = assay: In vitro minimal inhibitory concentration against Candida albicans with percentage of resistant strains %R = 41.66 (MIC > 64 ug/mL) at a range of 0.5-2 ug/mL
# Candida albicans [7] = assay: In vitro concentration causing 50% inhibition of Candida albicans with percentage of resistant strains %R = 41.66 (MIC > 64 ug/mL) at a range of 0.5-2 ug/mL
# Candida albicans [8] = assay: In vitro concentration causing 90% inhibition of Candida albicans with percentage of resistant strains %R = 100 (MIC > 64 ug/mL) at a range > 64
# Candida albicans [9] = assay: In vitro concentration causing 50% inhibition of Candida albicans with percentage of resistant strains %R = 100 (MIC > 64 ug/mL) at a range > 64
# Candida albicans [10] = assay: In vitro minimal inhibitory concentration against Candida albicans with percentage of resistant strains %R = 100 (MIC > 64 ug/mL) at a range > 64
# Candida albicans [11] = assay: In vitro minimal inhibitory concentration against Candida albicans with percentage of resistant strains %R = 33.33 (MIC > 64 ug/mL) at a range of 0.25-2 ug/mL
# Candida albicans [12] = assay: In vitro concentration causing 50% inhibition of Candida albicans with percentage of resistant strains %R = 33.33 (MIC > 64 ug/mL) at a range of 0.25-2 ug/mL
# Candida albicans [13] = assay: In vitro concentration causing 90% inhibition of Candida albicans with percentage of resistant strains %R = 33.33 (MIC > 64 ug/mL) at a range of 0.25-2 ug/mL
# Candida albicans [14] = assay: In vitro minimal inhibitory concentration against Candida albicans with percentage of resistant strains %R = 50 (MIC > 64 ug/mL) at a range of 0.5-16 ug/mL
# Candida albicans [15] = assay: In vitro concentration causing 90% inhibition of Candida albicans with percentage of resistant strains %R = 50 (MIC > 64 ug/mL) at a range of 0.5-16 ug/mL
# Candida albicans [16] = assay: In vitro concentration causing 50% inhibition of Candida albicans with percentage of resistant strains %R = 50 (MIC > 64 ug/mL) at a range of 0.5-16 ug/mL
# Candida albicans [17] = assay: In vitro minimal inhibitory concentration against Candida albicans with percentage of resistant strains %R = 66 (MIC > 64 ug/mL) at a range of 2-8 ug/mL
# Candida albicans [18] = assay: In vitro concentration causing 50% inhibition of Candida albicans with percentage of resistant strains %R = 66 (MIC > 64 ug/mL) at a range of 2-8 ug/mL
# Candida albicans [19] = assay: In vitro concentration causing 90% inhibition of Candida albicans with percentage of resistant strains %R = 66 (MIC > 64 ug/mL) at a range of 2-8 ug/mL
# Candida albicans [20] = assay: In vitro minimal inhibitory concentration against Candida albicans with percentage of resistant strains %R = 66 (MIC > 64 ug/mL) at a range of 0.25-2 ug/mL
# Candida albicans [21] = assay: In vitro concentration causing 90% inhibition of Candida albicans with percentage of resistant strains %R = 66 (MIC > 64 ug/mL) at a range of 0.25-2 ug/mL
# Candida albicans [22] = assay: In vitro concentration causing 50% inhibition of Candida albicans with percentage of resistant strains %R = 66 (MIC > 64 ug/mL) at a range of 0.25-2 ug/mL
# Candida albicans [23] = assay: In vitro concentration causing 90% inhibition of Candida albicans with percentage of resistant strains %R = 25 (MIC > 64 ug/mL) at a range of 0.5-2 ug/mL
# Candida albicans [24] = assay: In vitro concentration causing 50% inhibition of Candida albicans with percentage of resistant strains %R = 25 (MIC > 64 ug/mL) at a range of 0.5-2 ug/mL
# Candida albicans [25] = assay: In vitro minimal inhibitory concentration against Candida albicans with percentage of resistant strains %R = 25 (MIC > 64 ug/mL) at a range of 0.5-2 ug/mL
# Candida albicans [26] = assay: In vitro concentration causing 90% inhibition of Candida albicans with percentage of resistant strains %R = 50 (MIC > 64 ug/mL) at a range of 0.125-2 ug/mL
# Candida albicans [27] = assay: In vitro concentration causing 50% inhibition of Candida albicans with percentage of resistant strains %R = 50 (MIC > 64 ug/mL) at a range of 0.125-2 ug/mL
# Candida albicans [28] = assay: In vitro minimal inhibitory concentration against Candida albicans with percentage of resistant strains %R = 50 (MIC > 64 ug/mL) at a range of 0.125-2 ug/mL
structure (smiles),measurement,setting,value
COC(Cn1cc(-c2ccc(Cl)cc2)c(C(c2ccc(Cl)cc2Cl)n2ccnc2)c1)OC (stereo not given),Ratio,Candida albicans [1],0.48
same,MIC,Candida albicans [2],2.66 µg/mL
same,MIC90,Candida albicans [3],4 µg/mL
same,MIC50,Candida albicans [4],2 µg/mL
CCn1cc(-c2ccc(Cl)cc2Cl)c(C(c2ccc(Cl)cc2Cl)n2ccnc2)c1 (stereo not given),Ratio,Candida albicans [1],0.23
same,MIC90,Candida albicans [5],2 µg/mL
same,MIC,Candida albicans [6],1.21 µg/mL
same,MIC50,Candida albicans [7],1 µg/mL
CCCn1cc(-c2ccc(Cl)cc2Cl)c(C(c2ccc(Cl)cc2Cl)n2ccnc2)c1 (stereo not given),MIC90,Candida albicans [8],> 64 µg/mL
same,MIC50,Candida albicans [9],> 64 µg/mL
same,MIC,Candida albicans [10],> 64 µg/mL
Cc1ccc(C(c2cn(C)cc2-c2ccc(Cl)c(Cl)c2)n2ccnc2)cc1 (stereo not given),Ratio,Candida albicans [1],0.19
same,MIC,Candida albicans [11],0.87 µg/mL
same,MIC50,Candida albicans [12],0.5 µg/mL
same,MIC90,Candida albicans [13],2 µg/mL
Cn1cc(-c2cccc3ccccc23)c(C(c2ccc(Cl)cc2Cl)n2ccnc2)c1 (stereo not given),Ratio,Candida albicans [1],0.94
same,MIC,Candida albicans [14],4.58 µg/mL
same,MIC90,Candida albicans [15],16 µg/mL
same,MIC50,Candida albicans [16],4 µg/mL
CCn1cc(-c2cccc3ccccc23)c(C(c2ccc(Cl)cc2Cl)n2ccnc2)c1 (stereo not given),Ratio,Candida albicans [1],1.1
same,MIC,Candida albicans [17],5.5 µg/mL
same,MIC50,Candida albicans [18],4 µg/mL
same,MIC90,Candida albicans [19],8 µg/mL
CCCn1cc(-c2ccc(Cl)cc2)c(C(c2ccc(Cl)cc2Cl)n2ccnc2)c1 (stereo not given),Ratio,Candida albicans [1],1.7
same,MIC,Candida albicans [20],8.56 µg/mL
same,MIC90,Candida albicans [21],32 µg/mL
same,MIC50,Candida albicans [22],1 µg/mL
CCn1cc(-c2ccc(Cl)cc2)c(C(c2ccc(Cl)cc2Cl)n2ccnc2)c1 (stereo not given),Ratio,Candida albicans [1],0.31
same,MIC90,Candida albicans [23],2 µg/mL
same,MIC50,Candida albicans [24],2 µg/mL
same,MIC,Candida albicans [25],1.5 µg/mL
Cn1cc(-c2ccc(Cl)cc2)c(C(c2ccc(Cl)cc2Cl)n2ccnc2)c1 (stereo not given),Ratio,Candida albicans [1],0.28
same,MIC90,Candida albicans [26],2 µg/mL
same,MIC50,Candida albicans [27],1 µg/mL
same,MIC,Candida albicans [28],1.31 µg/mL
